MrgX1 antagonist: antagonists of human MrgX1 receptor, primary screen, HEK293 cells, Fluo-4 calcium flux; B-score at 10 µM; 310,000 tested, 1.3% active; AID 588676, 2011; BAM8-22 antagonism; active compounds read low;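 active means calcium-response B-score plate-corrected more than 3 library SD below zero, starting fluorescence within 5 deviations, no agonist response on first addition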;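 further: peak minus trough fluorescence over baseline after final BAM8-22 challenge near maximal dose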
Target sequence (Q96LB2 whole entry, looked up): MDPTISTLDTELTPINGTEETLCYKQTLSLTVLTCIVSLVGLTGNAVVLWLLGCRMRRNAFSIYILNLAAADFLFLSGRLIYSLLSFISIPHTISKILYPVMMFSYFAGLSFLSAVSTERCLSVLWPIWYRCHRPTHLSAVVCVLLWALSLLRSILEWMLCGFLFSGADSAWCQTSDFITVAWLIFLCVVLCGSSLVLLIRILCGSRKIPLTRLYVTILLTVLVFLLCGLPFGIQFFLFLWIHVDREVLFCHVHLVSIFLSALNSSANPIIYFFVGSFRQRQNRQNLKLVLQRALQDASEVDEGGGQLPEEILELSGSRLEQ
MrgX1 agonist: agonists of human MrgX1 receptor, primary screen, HEK293 cells, Fluo-4 calcium flux; Fluo-4 calcium fluorescence, agonist mode; active compounds read high; B-score at 10 µM; 310,000 tested, 0.44% active; AID 588627, 2011;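 active means calcium response B-score plate-corrected fluorescence ratio at least 3 library SD, with starting fluorescence B-score inside 5 SD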
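Assay system: MrgX1-expressing HEK293 cells / Amount: fifteen thousand cells per well / Doses: test compound in the initial addition of three / Timing: cells plated overnight, dye loaded 0.5 h 37 °C, 0.5 h room temperature / Technique: kinetic calcium dye fluorescence, Fluo-4 NW / Control set: positive and negative controls per plate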
RGS4 pot: RGS4 potentiators or activators, primary screen, cell-based, HEK293 M3R inducible RGS4, calcium flux. 310,000 tested, 0.92% active. B-score at 10 µM. carbachol calcium flux Fluo4; active compounds read low;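 active means B-score of the integrated calcium signal more than 4 SD below the library mean, with starting fluorescence not abnormally high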;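 further: negative B-score means reduced calcium response which marks RGS4 activation or potentiation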
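Detection: kinetic calcium fluorescence imaging with Fluo4-AM dye, 2 µM / Material: HEK293 cells with stable M3R and inducible RGS4 / Schedule: recording 10 s baseline at 1 Hz, 100 s post-agonist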
MrgX1 PAM: positive allosteric modulators of MrgX1, primary screen, HEK293 cells, Fluo-4 calcium flux. FDSS; active compounds read high. B-score at 10 µM. 310,000 tested, 0.63% active. Mas-related G-protein coupled receptor member X1 (Homo sapiens), Q96LB2;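 active means plate-corrected calcium response at least 3 library SD above typical, normal starting fluorescence, not activating the receptor alone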;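 further: compound read alongside a low EC10 to EC30 dose of BAM8-22 agonist; peak minus trough fluorescence over baseline measured at the second addition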
RGS4 block: RGS4 inhibitors, primary screen, cell-based, HEK293 M3R inducible RGS4, calcium flux. Regulator of G-protein signaling 4 (Homo sapiens), P49798. Fluo-4 calcium flux; active compounds read high; triggered by carbachol at its EC20. B-score at 10 µM. 310,000 tested, 0.45% active;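 active means B-score, a plate-corrected calcium signal, over three deviations above library mean, with baseline fluorescence within five deviations of library mean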;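 further: RGS4 expression induced by doxycycline in cells with stable M3 receptor; B-score is computed from the integrated fluorescence ratio over baseline after carbachol; higher B-score means a larger calcium signal and so more RGS4 inhibition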
Target sequence (P49798 whole entry, looked up): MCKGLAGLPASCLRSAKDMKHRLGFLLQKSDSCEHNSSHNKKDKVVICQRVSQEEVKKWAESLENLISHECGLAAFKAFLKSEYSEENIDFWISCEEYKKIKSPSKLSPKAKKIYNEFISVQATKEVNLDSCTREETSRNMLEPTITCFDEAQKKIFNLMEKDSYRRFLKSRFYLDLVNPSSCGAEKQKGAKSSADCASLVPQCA
RGS4 activ val: reduced carbachol calcium response, RGS4-induced M3R cells, confirmation, RGS4 activator project, cell-based, HEK293 M3R/RGS4 inducible, calcium flux, duplicate; shares compounds with RGS4 pot; carbachol calcium flux Fluo4; inhibition, % at 10 µM; 1,100 tested, 89% active;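 active means inhibition above 3 SD of the buffer control wells, cut at about 41% in these data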;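 further: signal is the integrated peak-minus-minimum Fluo4 fluorescence over baseline ratio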
M3R Ca counter: counter-screen for RGS4 activators: effect in non-induced cells; shares compounds with RGS4 pot; HEK293 M3R non-induced RGS4, Fluo4 calcium flux; after carbachol challenge at its EC90; inhibition, % at 10 µM; 1,100 tested, 82% active;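 active means inhibition exceeding 3 SD of buffer-only control wells, cut at about 26% in these data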;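 further: percent drop in integrated peak-minus-baseline over baseline Fluo4 ratio after carbachol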
MrgX1 ant reconf: MrgX1 receptor antagonists, duplicate retest, confirmation, HEK293 cells, Fluo-4 calcium flux; shares compounds with MrgX1 antagonist; remaining BAM8-22 calcium response % of control (active compounds read low), % at 10 µM; BAM8-22 calcium flux; active compounds read low; 2,300 tested, 19% active;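 active means remaining agonist calcium response no higher than 100% minus 3 SD of agonist-only control wells, with starting fluorescence near control levels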;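 further: agonist BAM8-22 given at a near maximal EC90 to ECmax level; peak minus minimum fluorescence divided by baseline after agonist addition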
HEK293 Ca flux: nonspecific calcium signal in parental HEK293, confirmation, counter-screen for MrgX1 antagonist project, parental HEK293 cells, Fluo-4 calcium flux. AID 624111, 2012. Fluo-4 calcium fluorescence, FDSS. 4,000 tested, 2% active. fluorescence ratio F(max-min)/F0 at 10 µM. shares compounds with MrgX1 antagonist;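 active means duplicate-averaged calcium fluorescence ratio at least three times the standard deviation of buffer wells, a nonspecific response in parental cells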
HEK293 Ca counter: calcium response in parental HEK293 cells, primary screen, counter-screen for MrgX1 allosteric activator project, cell-based, Fluo-4 calcium flux, duplicate; Fluo-4 fluorescence ratio; active compounds read high; shares compounds with MrgX1 antagonist; fluorescence ratio F(max-min)/F0 at 10 µM; 4,000 tested, 0.4% active; AID 624114, 2012;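 active means calcium fluorescence ratio, averaged over duplicates, at least 3 SD of the buffer-well ratio, meaning a nonspecific response in receptor-free cells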;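 further: untransfected parental HEK293 lacking MrgX1 used as counterscreen for MrgX1 allosteric activators; fluorescence change taken during the second addition on a kinetic imager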
HEK293 Ca cntr2: calcium response in parental HEK293 cells, primary screen, counter-screen for MrgX1 agonist project, cell-based, Fluo-4 calcium flux, duplicate, agonist mode. shares compounds with MrgX1 antagonist. Fluo-4 calcium fluorescence (FDSS); active compounds read high. fluorescence ratio F(max-min)/F0 at 10 µM. 4,000 tested, 8.7% active. AID 624115, 2012;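 active means calcium fluorescence ratio at least three times the spread of buffer wells, meaning a non-specific response in parental cells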
Large screens that a line does not name were inactive (follow-up assays come after a bar, where shown). Most compounds without a hit are left out; they make up all but 3.5% or so of the library.

O=C(c1ccc(C(F)(F)F)cc1)C1CCCN(C2CCSCC2)C1 (stereo not drawn)	RGS4 pot -12.3 | RGS4 activ val 90.5 | M3R Ca counter 48.3
CSc1ncc(/C=C2/C(=O)NC(=O)N(c3ccc(C)cc3)C2=O)cn1	none
CN1C(=O)C(=Cc2ccc(N3CCOCC3)o2)C(=O)N(C)C1=O	none
CN1CCc2cc3c(c4c2C1Cc1ccccc1-4)OCO3 (stereo not drawn)	MrgX1 antagonist -6.56, RGS4 pot -7.79 | RGS4 activ val inactive | M3R Ca counter inactive | MrgX1 ant reconf inactive | HEK293 Ca flux inactive | HEK293 Ca counter inactive | HEK293 Ca cntr2 inactive
CN1CCC2(CC1)CC(NC=O)c1ccccc1O2 (stereo not drawn)	none
C[N+]1(C)[C@@H]2CC[C@H]1CC(OC(=O)C(CO)c1ccccc1)C2 (stereo partly drawn)	none
O=C(c1ccc(Cl)cc1)C1CCCN(Cc2ccc3c(c2)OCCO3)C1 (stereo not drawn)	RGS4 pot -8.66 | RGS4 activ val 91.0 | M3R Ca counter 40.8
O=C(c1cccc(Cl)c1)C1CCCN(Cc2cccc3cnccc23)C1 (stereo not drawn)	RGS4 pot -7.63 | RGS4 activ val 51.5 | M3R Ca counter 83.8
CN(CC1COc2ccccc2O1)c1nc(-c2cccnc2)nc2ccccc12 (stereo not drawn)	RGS4 pot -10.2 | RGS4 activ val 90.5 | M3R Ca counter 93.3
CN1CC(C(=O)c2ccc(Cl)cc2)C(c2ccc(Cl)cc2Cl)C1 (stereo not drawn)	none
N/C(=N\[N+](=O)[O-])N1CCN(C(=O)OC2CCCC2)CC1	none
CC(Cc1ccccc1Sc1ccccc1O)N(C)C (stereo not drawn)	RGS4 pot -8.58 | RGS4 activ val 93.0 | M3R Ca counter 91.3
CCOCN(C(=O)CCl)c1c(C)cccc1CC	none
CC1CN=C(Nc2ccccc2)S1 (stereo not drawn)	none
Cc1cc(Cl)ccc1C(=O)C1CCCN(C2CCSCC2)C1 (stereo not drawn)	RGS4 pot -10.4 | RGS4 activ val 90.5 | M3R Ca counter 68.8
Cc1ccc(-c2cc(-c3ccc(C)cc3)[n+](C)o2)cc1	none
COc1ccc(CC(C)Nc2cccc(F)c2)cc1 (stereo not drawn)	none
OC(C#CCN1CCOCC1)(c1ccccc1)C1CCCC1 (stereo not drawn)	RGS4 pot -8.93 | RGS4 activ val 56.5 | M3R Ca counter 83.8
CN1CCN(CCC(C#N)(c2ccccc2)c2ccccc2)CC1	RGS4 pot -7.73 | RGS4 activ val 93.5 | M3R Ca counter 92.3
Cc1ccccc1C(O)(Cc1ccccc1)C1CN2CCC1CC2 (stereo not drawn)	RGS4 pot -8.21 | RGS4 activ val 92.5 | M3R Ca counter 88.3
O=C(Nc1ccccc1Cl)OC1CN2CCC1CC2 (stereo not drawn)	RGS4 pot -8.47 | RGS4 activ val 88.0 | M3R Ca counter 62.3
O=C(c1cc(F)ccc1F)C1CCCN(Cc2ccc3nonc3c2)C1 (stereo not drawn)	none
CC(C)Oc1cc(-n2c(=S)[nH]c3ccccc3c2=O)c(Cl)cc1Cl	none
O=C1CN(O)C(c2ccccc2)=c2cc(Br)ccc2=N1	none
CCOc1ccccc1N=C1SCCCN1C	none
Fc1ccc(C(OCCN2CCCC2)c2ccc(F)cc2)cc1	RGS4 pot -9.3 | RGS4 activ val 87.5 | M3R Ca counter 36.8
Clc1ccc(OCC#CCN2CCCC2)cc1	RGS4 pot -9.62 | RGS4 activ val 54.0 | M3R Ca counter inactive
CN1CCC(O)(c2ccc(Cl)cc2)C(C(=O)c2ccc(Cl)cc2)C1 (stereo not drawn)	RGS4 pot -9.62 | RGS4 activ val 94.0 | M3R Ca counter 65.8
C=CCC1(Nc2ccccc2)CC(C)N(C)CC1C (stereo not drawn)	RGS4 pot -7.71 | RGS4 activ val 59.0 | M3R Ca counter 83.8
CC1CN=C(Nc2cccc3ccccc23)S1 (stereo not drawn)	RGS4 pot -8.48 | RGS4 activ val inactive | M3R Ca counter inactive
O=C(Nc1ccc(Cl)cc1)OC1CN2CCC1CC2 (stereo not drawn)	none
CCc1cc2c(s1)N(CC(=O)OC)C(=O)CN=C2c1ccccc1OC	none
O=c1cc(C(F)(F)F)c2cc3c4c(c2o1)CCCN4CCC3	RGS4 pot -9.07 | RGS4 activ val 98.5 | M3R Ca counter 94.3
COc1ccc(CN2CCCC(C(=O)c3cccc(Cl)c3)C2)cc1 (stereo not drawn)	none
O=C(Nc1ccccc1F)OC1CN2CCC1CC2 (stereo not drawn)	RGS4 pot -10.4 | RGS4 activ val 51.0 | M3R Ca counter inactive
NC1=C([N+](=O)[O-])C(c2ccc3c(c2)OCO3)c2c(c3ccccc3oc2=O)O1 (stereo not drawn)	none

High-throughput results deposited in PubChem by Johns Hopkins Ion Channel Center.
